Columns and labels:
[1] = tested on: Influenza B virus; assay: Antiviral activity against Influenza B virus B/Ned/537/05 infected in MDCK cells assessed as reduction in virus-induced cytopathic effect after 3 days by microscopic method; assay type: functional, organism-based; conditions: B/Ned/537/05, MDCK, 72 h
Outline: (§1)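 Semi-confluent MDCK cells were infected at an MOI of 0.0004 PFU/cell in Ultra-MDCK infection medium with 2 μg/mL TPCK-trypsin, together with compounds. After 3 days at 35 °C, CPE was scored by microscopy and confirmed by MTS formazan viability. Values are means of two to five independent tests.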

[2] = Cytotoxicity against HEL299 cells assessed as changes in cell morphology after 5 days by microscopic method; assay type: cell-based, HEL 299; conditions: human
Outline: (§2)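 Confluent HEL 299 cells in medium with 2% FCS were exposed to HCoV-229E (100 CCID50/well) together with compounds and held for 5 days at 35 °C. EC50 (CPE reduction) and MCC (minimal morphology change) were determined by microscopy. SI is MCC/EC50.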

[3] = Cytotoxicity against human A549 cells assessed as changes in cell morphology after 3 days by microscopic method; assay type: cell-based
Outline: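 Mock-infected A549 cells were incubated with compounds for 3 days. MCC is the concentration causing minimal change in cell morphology by microscopy.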

[4] = tested on: Influenza A virus; assay: Antiviral activity against Influenza A virus A/Virginia/ATCC3/2009(H1N1pdm) infected in MDCK cells after 3 days by MTS assay; assay type: functional, organism-based, Influenza A virus (A/Virginia/03/2009(H1N1)); conditions: 72 h
Outline: as §1, with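 “viability. EC50 is the concentration giving 50% inhibition of virus-induced CPE.” for “viability.”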

[5] = tested on: Human coronavirus 229E; assay: Antiviral activity against Human coronavirus 229E infected in human A549 cells assessed as reduction in virus RNA level after 3 days by qRT-PCR method; assay type: functional; conditions: A549, 72 h
Outline: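 Confluent A549 cells were infected with HCoV-229E in 2% FCS medium with compounds present. The inoculum was removed at 1 h and compounds were kept on at 35 °C. Supernatants were harvested at day 3, lysed at 75 °C for 10 min, and viral genome copies counted by one-step qRT-PCR.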

[6] = tested on: MDCK; assay: Cytotoxicity against MDCK cells assessed as reduction in cell viability after 3 days by MTS assay; assay type: cell-based, Canis lupus familiaris; conditions: dog, mdck, 72 h
[7] = tested on: Human coronavirus 229E; assay: Antiviral activity against Human coronavirus 229E infected in HEL299 cells assessed as reduction in virus induced cytopathic effect after 5 days by microscopic method; assay type: functional, organism-based; conditions: HEL 299, 120 h; outline: as §2
[8] = Cytotoxicity against MDCK cells assessed as alteration in cell morphology after 3 days by microscopic method; assay type: cell-based, Canis lupus familiaris; conditions: dog
Outline: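 Mock-infected MDCK cells were treated with compounds in parallel with the antiviral assay, 3 days at 35 °C. MCC is the concentration causing minimal change in cell morphology by microscopy. CC50 is the 50% cytotoxic concentration by MTS formazan viability assay.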

[9] = tested on: Influenza A virus; assay: Antiviral activity against Influenza A virus A/PR/8/34(H1N1) infected in MDCK cells after 3 days by MTS assay; assay type: functional, organism-based, A/Puerto Rico/8/1934(H1N1); conditions: Influenza A virus, A/Puerto Rico/8/1934(H1N1), MDCK, 72 h
Outline: as §1, with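 “viability. EC50 is the concentration giving 50% inhibition of virus-induced CPE.” for “viability.”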

[10] = tested on: Influenza A virus; assay: Antiviral activity against Influenza A virus A/Virginia/ATCC3/2009(H1N1pdm) infected in MDCK cells assessed as reduction in virus-induced cytopathic effect after 3 days by microscopic method; assay type: functional, organism-based, Influenza A virus (A/Virginia/03/2009(H1N1)); conditions: 72 h
Outline: as §1, with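 “viability. EC50 is the concentration giving 50% inhibition of virus-induced CPE.” for “viability.”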

[11] = tested on: Influenza B virus; assay: Antiviral activity against Influenza B virus B/Ned/537/05 infected in MDCK cells after 3 days by MTS assay; assay type: functional, organism-based; conditions: B/Ned/537/05, MDCK, 72 h; outline: as §1
[12] = tested on: H3N2 subtype; assay: Antiviral activity against Influenza A virus A/HK/7/87(H3N2) infected in MDCK cells assessed as reduction in virus-induced cytopathic effect after 3 days by microscopic method; assay type: functional, organism-based; conditions: A/Hong Kong/7/1987(H3N2), 72 h
Outline: as §1, with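 “viability. EC50 is the concentration giving 50% inhibition of virus-induced CPE.” for “viability.”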

[13] = tested on: H3N2 subtype; assay: Antiviral activity against Influenza A virus A/HK/7/87(H3N2) infected in MDCK cells after 3 days by MTS assay; assay type: functional, organism-based; conditions: A/Hong Kong/7/1987(H3N2), 72 h
Outline: as §1, with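 “viability. EC50 is the concentration giving 50% inhibition of virus-induced CPE.” for “viability.”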

[14] = tested on: Influenza A virus; assay: Antiviral activity against Influenza A virus A/PR/8/34(H1N1) infected in MDCK cells assessed as reduction in virus-induced cytopathic effect after 3 days by microscopic method; assay type: functional, organism-based, A/Puerto Rico/8/1934(H1N1); conditions: Influenza A virus, A/Puerto Rico/8/1934(H1N1), MDCK, 72 h
Outline: as §1, with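 “viability. EC50 is the concentration giving 50% inhibition of virus-induced CPE.” for “viability.”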

[15] = tested on: Influenza B virus; assay: Antiviral activity against Influenza B virus B/HK/05/72 infected in MDCK cells after 3 days by MTS assay; assay type: functional, organism-based; conditions: B/Hong Kong/05/1972, MDCK, 72 h
Outline: as §1, with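 “viability. EC50 is the concentration giving 50% inhibition of virus-induced CPE.” for “viability.”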

[16] = tested on: Influenza B virus; assay: Antiviral activity against Influenza B virus B/HK/05/72 infected in MDCK cells assessed as reduction in virus-induced cytopathic effect after 3 days by microscopic method; assay type: functional, organism-based; conditions: B/Hong Kong/05/1972, MDCK, 72 h
Outline: as §1, with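 “viability. EC50 is the concentration giving 50% inhibition of virus-induced CPE.” for “viability.”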

Row | Compound | EC50 [1] | MCC at 120 h [2] | MCC at 72 h [3] | EC50 [4] | EC90 [5] | EC99 [5] | CC50 [6] | EC50 [7] | MCC at 72 h [8] | EC50 [9] | EC50 [10] | EC50 [11] | EC50 [12] | EC50 [13] | EC50 [14] | EC50 [15] | EC50 [16]
1 | CCCCCCCCS(=O)(=O)N[C@H]1C(=O)N[C@@H]2Cc3ccc(c(Cl)c3)Oc3cc4cc(c3O)Oc3ccc(cc3Cl)[C@@H](O[C@@H]3O[C@H](CO)[C@@H](O)[C@H](O)[C@H]3NC(C)=O)[C@H]3NC(=O)[C@H](NC(O)[C@@H]4NC(=O)[C@@H](NC2=O)c2cc(O)cc(c2)Oc2cc1ccc2O)c1ccc(O)c(c1)-c1c(O)cc(O)cc1[C@H](C(=O)O)NC3=O (stereo partly specified) | 4 µM | ≥ 20 µM | > 50 µM | > 100 µM | 5.7 µM | 9.4 µM | 14 µM | 5.4 µM | 20 µM | 2.5 µM | > 100 µM | > 100 µM | 2 µM | 2.4 µM | 1.9 µM | – | –
2 | CCCCSC1=C(SCCCC)C(=O)N(Cc2cn(C3C(=O)N[C@@H]4Cc5ccc(c(Cl)c5)Oc5cc6cc(c5O)Oc5ccc(cc5Cl)[C@@H](O[C@@H]5O[C@H](CO)[C@@H](O)[C@H](O)[C@H]5NC(C)=O)[C@H]5NC(=O)[C@H](NC(O)[C@@H]6NC(=O)[C@@H](NC4=O)c4cc(O)cc(c4)Oc4cc3ccc4O)c3ccc(O)c(c3)-c3c(O)cc(O)cc3[C@H](C(=O)O)NC5=O)nn2)C1=O (stereo partly specified) | 2.5 µM | ≥ 20 µM | > 50 µM | 7.4 µM | 5.9 µM | 11 µM | 28 µM | 5.4 µM | 20 µM | 3.2 µM | 9.8 µM | 3.5 µM | > 100 µM | 4.9 µM | 2.1 µM | – | –
3 | CC(=O)Nc1ccc(S(=O)(=O)N[C@H]2C(=O)N[C@@H]3Cc4ccc(c(Cl)c4)Oc4cc5cc(c4O)Oc4ccc(cc4Cl)[C@@H](O[C@@H]4O[C@H](CO)[C@@H](O)[C@H](O)[C@H]4NC(C)=O)[C@H]4NC(=O)[C@H](NC(O)[C@@H]5NC(=O)[C@@H](NC3=O)c3cc(O)cc(c3)Oc3cc2ccc3O)c2ccc(O)c(c2)-c2c(O)cc(O)cc2[C@H](C(=O)O)NC4=O)cc1 (stereo partly specified) | > 100 µM | ≥ 20 µM | – | > 100 µM | – | – | 60 µM | > 100 µM | 100 µM | > 100 µM | > 100 µM | 47 µM | > 100 µM | > 100 µM | > 100 µM | – | –
4 | CC(=O)N[C@H]1[C@H](O[C@@H]2c3ccc(c(Cl)c3)Oc3cc4cc(c3O)Oc3ccc(cc3Cl)C[C@H]3NC(=O)[C@H](NS(=O)(=O)c5ccc(-c6ccccc6)cc5)c5ccc(O)c(c5)Oc5cc(O)cc(c5)[C@H](NC3=O)C(=O)N[C@H]4C(O)N[C@H]3C(=O)N[C@H]2C(=O)N[C@@H](C(=O)O)c2cc(O)cc(O)c2-c2cc3ccc2O)O[C@H](CO)[C@@H](O)[C@@H]1O (stereo partly specified) | 1.8 µM | 4 µM | – | 2 µM | – | – | 15 µM | > 100 µM | 11 µM | 1.7 µM | 2 µM | 2.4 µM | 1.5 µM | 1.6 µM | 1.8 µM | – | –
5 | O=C(N/C(=C\c1ccccc1)C(=O)N1CCC(O)(c2ccc(Br)cc2)CC1)c1ccccc1 | – | – | ≥ 50 µM | – | 11 µM | 15 µM | – | – | – | – | – | – | – | – | – | – | –
6 | CC(=O)N[C@H]1[C@H](O[C@@H]2c3ccc(c(Cl)c3)Oc3cc4cc(c3O)Oc3ccc(cc3Cl)C[C@H]3NC(=O)[C@H](NS(=O)(=O)c5cccc6c(N(C)C)cccc56)c5ccc(O)c(c5)Oc5cc(O)cc(c5)[C@H](NC3=O)C(=O)N[C@H]4C(O)N[C@H]3C(=O)N[C@H]2C(=O)N[C@@H](C(=O)O)c2cc(O)cc(O)c2-c2cc3ccc2O)O[C@H](CO)[C@@H](O)[C@@H]1O (stereo partly specified) | 6.7 µM | ≥ 4 µM | – | 5.9 µM | – | – | 52 µM | > 100 µM | 20 µM | 7 µM | 6.3 µM | 5.3 µM | 8.3 µM | 2.3 µM | 4.9 µM | – | –
7 | CCCCCCCCSC1=C(SCCCCCCCC)C(=O)N(CCOCCOCCOCCOCc2cn(C3C(=O)N[C@@H]4Cc5ccc(c(Cl)c5)Oc5cc6cc(c5O)Oc5ccc(cc5Cl)[C@@H](O[C@@H]5O[C@H](CO)[C@@H](O)[C@H](O)[C@H]5NC(C)=O)[C@H]5NC(=O)[C@H](NC(O)[C@@H]6NC(=O)[C@@H](NC4=O)c4cc(O)cc(c4)Oc4cc3ccc4O)c3ccc(O)c(c3)-c3c(O)cc(O)cc3[C@H](C(=O)O)NC5=O)nn2)C1=O (stereo partly specified) | – | – | – | ≤ 0.8 µM | – | – | 19 µM | – | ≥ 4 µM | 2 µM | ≤ 1.4 µM | – | 0.92 µM | ≤ 0.8 µM | 1.3 µM | > 20 µM | > 20 µM
8 | CCCCCCCCSC1=C(SCCCCCCCC)C(=O)N([C@H]2C(=O)N[C@@H]3Cc4ccc(c(Cl)c4)Oc4cc5cc(c4O)Oc4ccc(cc4Cl)[C@@H](O[C@@H]4O[C@H](CO)[C@@H](O)[C@H](O)[C@H]4NC(C)=O)[C@H]4NC(=O)[C@H](NC(O)[C@@H]5NC(=O)[C@@H](NC3=O)c3cc(O)cc(c3)Oc3cc2ccc3O)c2ccc(O)c(c2)-c2c(O)cc(O)cc2[C@H](C(=O)O)NC4=O)C1=O (stereo partly specified) | – | – | – | 1.9 µM | – | – | 11 µM | – | 20 µM | > 100 µM | 2.1 µM | – | > 100 µM | > 100 µM | > 100 µM | > 100 µM | > 100 µM
9 | CCCCOCc1cn(CCOCCOCCOCCOCc2cn([C@H]3C(=O)N[C@@H]4Cc5ccc(c(Cl)c5)Oc5cc6cc(c5O)Oc5ccc(cc5Cl)[C@@H](O[C@@H]5O[C@H](CO)[C@@H](O)[C@H](O)[C@H]5NC(C)=O)[C@H]5NC(=O)[C@H](NC(O)[C@@H]6NC(=O)[C@@H](NC4=O)c4cc(O)cc(c4)Oc4cc3ccc4O)c3ccc(O)c(c3)-c3c(O)cc(O)cc3[C@H](C(=O)O)NC5=O)nn2)nn1 (stereo partly specified) | > 100 µM | ≥ 100 µM | – | 47 µM | – | – | > 100 µM | ≥ 100 µM | 100 µM | 51 µM | > 100 µM | 28 µM | > 100 µM | 31 µM | > 100 µM | – | –
10 | CCCCCCCCCCCCSC1=C(SCCCCCCCCCCCC)C(=O)N(Cc2cn(C3C(=O)N[C@@H]4Cc5ccc(c(Cl)c5)Oc5cc6cc(c5O)Oc5ccc(cc5Cl)[C@@H](O[C@@H]5O[C@H](CO)[C@@H](O)[C@H](O)[C@H]5NC(C)=O)[C@H]5NC(=O)[C@H](NC(O)[C@@H]6NC(=O)[C@@H](NC4=O)c4cc(O)cc(c4)Oc4cc3ccc4O)c3ccc(O)c(c3)-c3c(O)cc(O)cc3[C@H](C(=O)O)NC5=O)nn2)C1=O (stereo partly specified) | – | – | – | > 100 µM | – | – | 75 µM | – | 100 µM | > 100 µM | > 100 µM | – | > 100 µM | > 100 µM | > 100 µM | > 100 µM | > 100 µM

— ChEMBL document CHEMBL4270630
